According to the EternaBench riboswitch data:

Tested on: MS2 coat protein
Assay: apparent Kd, MS2 coat protein; higher = weaker binding; RNA-MaP array; FMN 200 µM where present
In short: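 Apparent Kd: the median of filtered binding-curve fits from single clusters. Designs were transcribed on Illumina sequencing-chip clusters by stalled E. coli RNA polymerase and titrated with SNAP-549-labelled MS2 coat protein from 0.7 or 1.5 nM, doubling to 3 µM, in 100 mM Tris-HCl pH 7.5, 80 mM KCl, 4 mM MgCl2, BSA, DTT, yeast tRNA and Tween-20. Each series ran without and then with constant ligand, and green signal was normalised to red-channel RNA signal and control-cluster median Fmax.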

[1] = designed as: OFF switch for flavin mononucleotide, no ligand
[2] = ligand present: flavin mononucleotide, designed as: OFF switch for flavin mononucleotide
[3] = designed as: ON switch for flavin mononucleotide, no ligand
[4] = ligand present: flavin mononucleotide, designed as: ON switch for flavin mononucleotide

Sequence	apparent Kd [1]	apparent Kd [2]	apparent Kd [3]	apparent Kd [4]
UAGAAGUCAGGAUAUCCAUGGCGGCACUUGCGUGGUGGCGUGGAGAAGGGACAUGAGGAUCACCCAUGUAAAGA	54.4 nM	42 nM		
AAGAUGUGAGGAUAUCACGAGAGCGUCAAACGGACACUCUCUGAGAAGGCACAUGAGGAUCACCCAUGUCCAAA	57.2 nM	295 nM		
CUCAAACAUGAGGAUCACCCAUGUGUUGUCAUGGGAGGAUAUCUAAGUUCAUUGUAUUCAGGAGAAGGCCUAUGUC			310 nM	34.4 nM
AGCUAAAUGUCAGGAUAUGCCCGCCAGGUGGAAGCAGAAGGGACAUACCAGACAUGAGGAUCACCCAUGUAAACUGGGUAAGAA			142 nM	126 nM
UUACGGAUAGAGGAUAUAUUAAGGAAAGUUUCGAUAGAAGGCUAGACAUGAGGAUCACCCAUGUAUAUUGGGAU	131 nM	151 nM		
AAUUAUAUGUAGAAGGUACUAACAUAAGUGUUGUAAGGAUAUACCAAUUUAUUAGUUUUAAAGUUACAUGAGGAUCACCCAUGU			12.4 nM	7.98 nM
CUGCGUCGUGUUAGGAUAUCCAGCGGUGCGCGCCAGGAGAAGGAACAUGAGGAUCACCCAUGUAAACCGAUGGC	12.4 nM	13.4 nM		
UGUUAAUAUCGAGGAUAUGUCUAGACACAUGAGGAUCACCCAUGUAUGUGUAUAGAAGGCGAUAUUAACAGCAUGUUACAUGCA			36.9 nM	16.9 nM
GCACCUUUAUUUGAACCGAUACGAACAUGAGGAUCACCCAUGUAGGAUAUGCUUAAAGUUGUGUUGCAGAAGGACAUUUAGUGC	8.76 nM	8.31 nM		
AGCCUACAUGAGGAUCACCCAUGUCAGGAUAUCUCGCGACGUGUCGGGUUCACGUUGCAGAGAAGGGACUCGGG	50.7 nM	67.3 nM		
UGGAGGUCAGGAUAUGCAUGGCGGGACUUGCGUCGUGGCGUGCAGAAGGGACAUGAGGAUCACCCAUGUGGAGA	88.6 nM	112 nM		
AUUUUAAUAUAGGAUAUCGAAUUUAUUAUUUAACGAGAAGGAUAAACAUGAGGAUCACCCAUGUGGUAUCAUGG	126 nM	117 nM		
CUCGUGUCAGGAUAUCGAUGGCACCUCCGGGCGCCCGAACGCGAGAAGGGACAUGAGGAUCACCCAUGUAAAAC	66.8 nM	113 nM		
GCUAUCGGGUGAGGAUAUAUAAUUGUGAUUAAAAUAGAAGGCAUCUCAGAAGACAUGAGGAUCACCCAUGUAGUUAAGAUGGCA			23.8 nM	20.1 nM
UACGUUCUACGCGACAUGAGGAUCACCCAUGUUAGCCGAUCACAGGAUAUGUUGGAGCCGGUCGAACAGAAGGGUGAGUCUGCU			38.8 nM	38.9 nM
UGUUCUAUGUAGAAGGCCCAUAUCUGUAUUUAGGGAGGAUAUACAUGAGGAUCACCCAUGUGUAGAGCUGGUGGACUGGUCAGC	13.6 nM	38.9 nM		
GUCACGAAUGUAGGAUAUCGAGUGGAUAACACUCGAGAAGGACAUGAGGAUCACCCAUGUAAAAUGAAAGAUAAUAAACGUGAC	17.6 nM	50.5 nM		
AAUAAACUCACAGGAUAUAGCAGAGGUCGCGUGAACUUACAGACGACGAUGCUAGAAGGGUGACCACAUGAGGAUCACCCAUGU			591 nM	151 nM
GAGAGAGGGUGAGGAUAUUCAGUAAUAAUGAUAGAAGAAGGCACAGACAUGAGGAUCACCCAUGUGGGAAUAAUCCAGAGAGAG			182 nM	207 nM
GCGUAUUUAAUAUAUAUAAAACUGUCAGAAGGUGAUAAGACGACAUGAGGAUCACCCAUGUAAUUCAAGGAUAUGAUAAUGCGC			37.3 nM	20.3 nM
GCUAGUGCUGUGAGGAUAUGUGAUCGGAAAUGAUCGUAGAAGGCACAUGAGGAUCACCCAUGUAAGGUGCUAGU	287 nM	37.6 nM		
GAGAAGUCAGGAUAUCCAUGGCGGCACUUGCGUGGUGGCGUGGAGAAGGGACAUGAGGAUCACCCAUGUAAAGU	49.8 nM	39.1 nM		
GCACUGGAUGUAGGAUAUCAGGACGAUAAGUCCUGAGAAGGACAUGAGGAUCACCCAUGUCUAAUAAACCAGUGCUAUAAUAUA	14.4 nM	18.9 nM		
ACAUGAGGAUCACCCAUGUACAUGGGUUUAAUUGUUUGUUACUAGGAUAUGUAUUUGAAUUUACAACAGAAGGAGUAUUAAUGU	985 nM	414 nM		
UGCGCCUGCGAGAAGGCACAGAUCCAGCUCUUGACAUGAGGAUCACCCAUGUGAGGAUAUCGCAGGCGCGAAUUGGGACAAUCU	12.8 nM	74.1 nM		
CGUGCGUAUGUGAGGAUAUGCUGGUCCUUGGCUCGGCAGAAGGCACAUGAGGAUCACCCAUGUGGUGUCGUACU	69 nM	179 nM		
GAGGAUAGAGGAUAUGCAUAGAUACGGAUUCGUGUAGUACUACAUGAGGAUCACCCAUGUAGAAGGCUGUCCUG	14.3 nM	22.1 nM		
AUUUAUUAGUAAGGAUAUACUAGCGAUUUGCUUGUAGAAGGUACAGUCUUAUGUAUAACAUGUUAACAUGAGGAUCACCCAUGU			44.4 nM	27.5 nM
